Reference: BindingDB's records for doi:10.1016/j.bmcl.2009.08.036 (Glaxosmithkline, 2009)
pEC50: −log10 of the molar value.

Molecular target: T1, Oxysterols receptor LXR-beta (Homo sapiens, UniProt P55055)
T1 sequence (P55055 whole entry): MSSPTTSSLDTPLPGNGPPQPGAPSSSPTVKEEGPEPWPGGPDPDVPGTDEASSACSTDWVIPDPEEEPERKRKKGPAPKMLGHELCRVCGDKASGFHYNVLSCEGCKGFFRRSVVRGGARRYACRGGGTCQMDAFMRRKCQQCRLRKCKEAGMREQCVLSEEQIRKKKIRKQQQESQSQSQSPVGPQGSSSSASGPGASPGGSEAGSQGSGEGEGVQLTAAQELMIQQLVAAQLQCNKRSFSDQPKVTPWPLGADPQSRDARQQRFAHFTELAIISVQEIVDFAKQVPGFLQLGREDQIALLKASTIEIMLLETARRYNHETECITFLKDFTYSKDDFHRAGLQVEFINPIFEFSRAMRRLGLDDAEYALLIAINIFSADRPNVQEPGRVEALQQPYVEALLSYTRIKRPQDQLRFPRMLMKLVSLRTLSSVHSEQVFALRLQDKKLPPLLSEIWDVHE
Test: Agonist activity at human LXRbeta assessed as association of SRC1 to LXRbeta ligand binding domain by FRET based cell-free ligand sensing assay
Method in brief: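 Cell-free FRET ligand-sensing assay measuring ligand-dependent recruitment of a 24-amino-acid steroid receptor coactivator 1 (SRC1) fragment to the LXR ligand-binding domain. Percent efficacy is expressed against the maximal agonist response of the reference agonist. Values are means of at least two experiments, standard deviation ≤10%.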

- pEC50: 7.59
Compound: O=C(O)C1CCCc2c(OCCCN(Cc3cccc(C(F)(F)F)c3Cl)CC(c3ccccc3)c3ccccc3)cccc21 (racemic) [(+/-)-5-(3-((2-chloro-3-(trifluoromethyl)benzyl)(2,2-diphenylethyl)amino)propoxy)-1,2,3,4-tetrahydronaphthalene-1-carboxylic acid]
